The source made the active and inactive calls. The calls are words filed in the database; no cut-off is given here.
How the values were obtained:
Rattus norvegicus [1] = test: Antiinflammatory activity in Wistar rat model of BR103-induced paw edema assessed as increase in number of intact mast cells at 10 mg/kg, po administered via gavage pretreated for 2 hrs followed by BR103 challenge and measured after 30 mins by alcian blue/safranin O staining-based histopathological analysis; format: functional, organism-based
In short: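 Male Wistar rats 7–8 weeks old, given 10 mg/kg p.o. in olive oil 2 h before i.pl. BR103 (350 μg/paw). Sham/control received olive oil. Left paw plantar tissue taken 30 min after agonist and fixed in formalin. Frozen 5 μm sections stained with alcian blue/safranin O, or immunostained for tryptase, histamine or ED1. Positive cells quantified; n = 5 per group, one-way ANOVA.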

Rattus norvegicus [2] = test: Antiinflammatory activity in Wistar rat model of BR103-induced paw edema assessed as reduction in Il1b gene expression at 10 mg/kg, po administered via gavage pretreated for 2 hrs followed by BR103 challenge and measured after 30 mins by SYBR green dye based RT-PCR analysis; format: functional, organism-based
In short: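 Rats given 10 mg/kg p.o. in olive oil 2 h before i.pl. BR103 (350 μg/paw). Paws collected 0.5 h after agonist and homogenized in TRIsure for RNA. qPCR run in duplicate, normalized to Hprt, with fold change relative to sham. n = 3–5 male Wistar rats per group.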

SMILES: Cc1cc(C(c2ccc(Cl)cc2)c2ccc(Cl)cc2)sc1C(=O)N[C@@H](CCCNC(=N)N)C(=O)O
- Activity (Rattus norvegicus [1]): Active
- Activity (Rattus norvegicus [2]): Active

Source: ChEMBL document CHEMBL4376878, “Potent Thiophene Antagonists of Human Complement C3a Receptor with Anti-Inflammatory Activity” (J Med Chem, 2020)
